Test results from ChEMBL document CHEMBL5724801, “EUbOPEN Chemogenomics Library - Multiplex” (2024).
“And” between values parts separate entries of the source, which are not always exact repeats. Identical values can stand only once.

Test system: Fibroblast
Test: Multiplex assay against human fibroblast
Type: toxicity, cell-based
Procedure, shortened: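 Hoechst33342, BioTracker Green Microtubule Cytoskeleton Dye, MitoTracker Red and Annexin V Alexa Fluor 680 were added to live cells at seeding, and imaging on a CQ1 microscope at 37°C and 5% CO2 followed compound addition. Gating by CellPathfinder machine learning separated cells into Hoechst high-intensity objects or normal cells, then normal cells into healthy, pyknosed or fragmented nuclei, then pyknosed cells into mitotic or apoptotic. Per cents of healthy-nucleus cells are reported for the tubulin, mitochondrial-mass and membrane-permeability phenotypes.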

[1] = 12 h, 1 µM, compound concentration 1 uM
[2] = 12 h, 10 µM, compound concentration 10 uM
[3] = 24 h, 1 µM, compound concentration 1 uM
[4] = 24 h, 10 µM, compound concentration 10 uM
[5] = 48 h, 1 µM, compound concentration 1 uM
[6] = 48 h, 10 µM, compound concentration 10 uM

SMILES: COC(=O)c1ccc2c(c1)NC(=O)/C2=C(\Nc1ccc(N(C)C(=O)CN2CCN(C)CC2)cc1)c1ccccc1 [NINTEDANIB]
- Population Apoptotic (%) [1]: 16.28% and 33.33%
- Population Fragmented Nuclei (%) [1]: 16.48% and 7.77%
- Population Healthy Nuclei (%) [1]: 59.09% and 77.67%
- Population Hoechst High Intensity Objects (%) [1]: 0%
- Population Membrane Permeable-Phenotype (%) [1]: 6.73% and 3.75%
- Population Mitochondria Different-Phenotype (%) [1]: 17.31% and 10%
- Population Mitotic Cells (%) [1]: 83.72% and 66.67%
- Population Normal (%) [1]: 100%
- Population Pyknosed Nuclei (%) [1]: 24.43% and 14.56%
- Population Tubulin-Different-Phenotype (%) [1]: 38.46% and 36.88%
- Total Cell Count [1]: 176 and 206
- Population Apoptotic (%) [2]: 40.91% and 35.76%
- Population Fragmented Nuclei (%) [2]: 5.54% and 1.86%
- Population Healthy Nuclei (%) [2]: 51.47% and 66.87%
- Population Hoechst High Intensity Objects (%) [2]: 0.65% and 0%
- Population Membrane Permeable-Phenotype (%) [2]: 29.11% and 30.65%
- Population Mitochondria Different-Phenotype (%) [2]: 33.54% and 14.24%
- Population Mitotic Cells (%) [2]: 59.09% and 64.24%
- Population Normal (%) [2]: 99.35% and 100%
- Population Pyknosed Nuclei (%) [2]: 43% and 31.26%
- Population Tubulin-Different-Phenotype (%) [2]: 51.27% and 85.14%
- Total Cell Count [2]: 309 and 483
- Population Apoptotic (%) [3]: 16.22% and 30%
- Population Fragmented Nuclei (%) [3]: 15.92% and 9.59%
- Population Healthy Nuclei (%) [3]: 65.67% and 76.71%
- Population Hoechst High Intensity Objects (%) [3]: 0%
- Population Membrane Permeable-Phenotype (%) [3]: 3.79% and 3.57%
- Population Mitochondria Different-Phenotype (%) [3]: 8.33% and 10.71%
- Population Mitotic Cells (%) [3]: 83.78% and 70%
- Population Normal (%) [3]: 100%
- Population Pyknosed Nuclei (%) [3]: 18.41% and 13.7%
- Population Tubulin-Different-Phenotype (%) [3]: 31.82% and 40.48%
- Total Cell Count [3]: 201 and 219
- Population Apoptotic (%) [4]: 45.74% and 54.65%
- Population Fragmented Nuclei (%) [4]: 5.3% and 6.9%
- Population Healthy Nuclei (%) [4]: 59.09% and 71.92%
- Population Hoechst High Intensity Objects (%) [4]: 0.75% and 0%
- Population Membrane Permeable-Phenotype (%) [4]: 12.18% and 13.36%
- Population Mitochondria Different-Phenotype (%) [4]: 45.51% and 32.53%
- Population Mitotic Cells (%) [4]: 54.26% and 45.35%
- Population Normal (%) [4]: 99.25% and 100%
- Population Pyknosed Nuclei (%) [4]: 35.61% and 21.18%
- Population Tubulin-Different-Phenotype (%) [4]: 66.67% and 90.75%
- Total Cell Count [4]: 266 and 406
- Population Apoptotic (%) [5]: 21.43% and 45%
- Population Fragmented Nuclei (%) [5]: 19.15% and 12.93%
- Population Healthy Nuclei (%) [5]: 74.89% and 78.45%
- Population Hoechst High Intensity Objects (%) [5]: 0%
- Population Membrane Permeable-Phenotype (%) [5]: 0.57% and 1.65%
- Population Mitotic Cells (%) [5]: 78.57% and 55%
- Population Normal (%) [5]: 100%
- Population Pyknosed Nuclei (%) [5]: 5.96% and 8.62%
- Population Tubulin-Different-Phenotype (%) [5]: 23.86% and 42.31%
- Total Cell Count [5]: 235 and 232
- Population Apoptotic (%) [6]: 60.29% and 65.38%
- Population Fragmented Nuclei (%) [6]: 8.47% and 8.93%
- Population Healthy Nuclei (%) [6]: 64.11% and 83.57%
- Population Hoechst High Intensity Objects (%) [6]: 0%
- Population Membrane Permeable-Phenotype (%) [6]: 9.43% and 8.97%
- Population Mitochondria Different-Phenotype (%) [6]: 44.65% and 33.45%
- Population Mitotic Cells (%) [6]: 39.71% and 34.62%
- Population Normal (%) [6]: 100%
- Population Tubulin-Different-Phenotype (%) [6]: 58.49% and 91.72%
- Total Cell Count [6]: 248 and 347

SMILES: COc1cc(/C=C(\C#N)C(=O)Nc2nnc(C(F)(F)F)s2)ccc1OCc1ccc(C(F)(F)F)cc1C(F)(F)F
- Population Healthy Nuclei (%) [1]: 58.16% and 84.16%
- Population Hoechst High Intensity Objects (%) [1]: 0%
- Population Membrane Permeable-Phenotype (%) [1]: 2.63% and 2.94%
- Population Mitochondria Different-Phenotype (%) [1]: 3.51% and 3.53%
- Population Mitotic Cells (%) [1]: 97.5% and 65%
- Population Normal (%) [1]: 100%
- Population Pyknosed Nuclei (%) [1]: 20.41% and 9.9%
- Population Tubulin-Different-Phenotype (%) [1]: 14.04% and 8.24%
- Total Cell Count [1]: 196 and 202
- Population Apoptotic (%) [2]: 13.04% and 12.12%
- Population Fragmented Nuclei (%) [2]: 7.14% and 5.21%
- Population Healthy Nuclei (%) [2]: 67.58% and 79.15%
- Population Hoechst High Intensity Objects (%) [2]: 0%
- Population Membrane Permeable-Phenotype (%) [2]: 4.07% and 1.2%
- Population Mitochondria Different-Phenotype (%) [2]: 8.13% and 4.79%
- Population Mitotic Cells (%) [2]: 86.96% and 87.88%
- Population Normal (%) [2]: 100%
- Population Pyknosed Nuclei (%) [2]: 25.27% and 15.64%
- Population Tubulin-Different-Phenotype (%) [2]: 7.32% and 18.56%
- Total Cell Count [2]: 182 and 211
- Population Apoptotic (%) [3]: 9.09% and 25%
- Population Fragmented Nuclei (%) [3]: 17.05% and 6.05%
- Population Healthy Nuclei (%) [3]: 67.74% and 86.51%
- Population Hoechst High Intensity Objects (%) [3]: 0%
- Population Membrane Permeable-Phenotype (%) [3]: 5.44% and 3.23%
- Population Mitochondria Different-Phenotype (%) [3]: 4.76% and 1.61%
- Population Mitotic Cells (%) [3]: 90.91% and 75%
- Population Normal (%) [3]: 100%
- Population Pyknosed Nuclei (%) [3]: 15.21% and 7.44%
- Population Tubulin-Different-Phenotype (%) [3]: 14.97% and 9.14%
- Total Cell Count [3]: 217 and 215
- Population Apoptotic (%) [4]: 9.09% and 23.53%
- Population Fragmented Nuclei (%) [4]: 4.46% and 6.64%
- Population Healthy Nuclei (%) [4]: 79.21% and 85.31%
- Population Hoechst High Intensity Objects (%) [4]: 0%
- Population Membrane Permeable-Phenotype (%) [4]: 3.75% and 3.33%
- Population Mitochondria Different-Phenotype (%) [4]: 7.5% and 5%
- Population Mitotic Cells (%) [4]: 90.91% and 76.47%
- Population Normal (%) [4]: 100%
- Population Pyknosed Nuclei (%) [4]: 16.34% and 8.06%
- Population Tubulin-Different-Phenotype (%) [4]: 10% and 18.89%
- Total Cell Count [4]: 202 and 211
- Population Apoptotic (%) [5]: 33.33% and 37.5%
- Population Fragmented Nuclei (%) [5]: 14.56% and 6.01%
- Population Healthy Nuclei (%) [5]: 78.54% and 90.56%
- Population Hoechst High Intensity Objects (%) [5]: 0%
- Population Membrane Permeable-Phenotype (%) [5]: 2.93% and 0.95%
- Population Mitochondria Different-Phenotype (%) [5]: 8.29% and 2.37%
- Population Mitotic Cells (%) [5]: 66.67% and 62.5%
- Population Normal (%) [5]: 100%
- Population Pyknosed Nuclei (%) [5]: 6.9% and 3.43%
- Population Tubulin-Different-Phenotype (%) [5]: 6.83% and 10.43%
- Total Cell Count [5]: 261 and 233
- Population Fragmented Nuclei (%) [6]: 7.11% and 8.56%
- Population Healthy Nuclei (%) [6]: 90.05% and 88.74%
- Population Hoechst High Intensity Objects (%) [6]: 0%
- Population Membrane Permeable-Phenotype (%) [6]: 1.05% and 2.03%
- Population Mitochondria Different-Phenotype (%) [6]: 10.53% and 2.54%
- Population Mitotic Cells (%) [6]: 100% and 50%
- Population Normal (%) [6]: 100%
- Population Pyknosed Nuclei (%) [6]: 2.84% and 2.7%
- Total Cell Count [6]: 211 and 222

SMILES: O=C(NCCN1CCC(n2c(=O)[nH]c3cc(Cl)ccc32)CC1)c1ccc(F)cc1 [HALOPEMIDE]
- Population Apoptotic (%) [1]: 32% and 44%
- Population Fragmented Nuclei (%) [1]: 11% and 27%
- Population Healthy Nuclei (%) [1]: 62% and 43%
- Population Hoechst High Intensity Objects (%) [1]: 0% and 7%
- Population Membrane Permeable-Phenotype (%) [1]: 1% and 10%
- Population Mitochondria Different-Phenotype (%) [1]: 10% and 0%
- Population Mitotic Cells (%) [1]: 67% and 56%
- Population Normal (%) [1]: 99% and 92%
- Population Pyknosed Nuclei (%) [1]: 26% and 29%
- Population Tubulin-Different-Phenotype (%) [1]: 29% and 56%
- Total Cell Count [1]: 120 and 92
- Population Apoptotic (%) [2]: 55% and 31%
- Population Fragmented Nuclei (%) [2]: 15% and 24%
- Population Healthy Nuclei (%) [2]: 54% and 34%
- Population Hoechst High Intensity Objects (%) [2]: 3% and 4%
- Population Membrane Permeable-Phenotype (%) [2]: 0% and 6%
- Population Mitochondria Different-Phenotype (%) [2]: 17% and 14%
- Population Mitotic Cells (%) [2]: 44% and 68%
- Population Normal (%) [2]: 96% and 95%
- Population Pyknosed Nuclei (%) [2]: 30% and 41%
- Population Tubulin-Different-Phenotype (%) [2]: 77% and 87%
- Total Cell Count [2]: 204 and 148
- Population Apoptotic (%) [3]: 58% and 37%
- Population Fragmented Nuclei (%) [3]: 16% and 32%
- Population Healthy Nuclei (%) [3]: 69% and 41%
- Population Hoechst High Intensity Objects (%) [3]: 3% and 10%
- Population Membrane Permeable-Phenotype (%) [3]: 1% and 5%
- Population Mitochondria Different-Phenotype (%) [3]: 9% and 8%
- Population Mitotic Cells (%) [3]: 41% and 62%
- Population Normal (%) [3]: 96% and 90%
- Population Pyknosed Nuclei (%) [3]: 13% and 26%
- Population Tubulin-Different-Phenotype (%) [3]: 38% and 59%
- Total Cell Count [3]: 128 and 100
- Population Apoptotic (%) [4]: 67% and 41%
- Population Fragmented Nuclei (%) [4]: 23% and 26%
- Population Healthy Nuclei (%) [4]: 51% and 38%
- Population Hoechst High Intensity Objects (%) [4]: 5% and 6%
- Population Membrane Permeable-Phenotype (%) [4]: 0% and 12%
- Population Mitochondria Different-Phenotype (%) [4]: 28% and 32%
- Population Mitotic Cells (%) [4]: 32% and 58%
- Population Normal (%) [4]: 95% and 93%
- Population Pyknosed Nuclei (%) [4]: 24% and 35%
- Population Tubulin-Different-Phenotype (%) [4]: 78% and 94%
- Total Cell Count [4]: 220 and 140
- Population Apoptotic (%) [5]: 52% and 35%
- Population Fragmented Nuclei (%) [5]: 14% and 38%
- Population Healthy Nuclei (%) [5]: 68% and 43%
- Population Hoechst High Intensity Objects (%) [5]: 3% and 4%
- Population Membrane Permeable-Phenotype (%) [5]: 4% and 14%
- Population Mitochondria Different-Phenotype (%) [5]: 7% and 4%
- Population Mitotic Cells (%) [5]: 47% and 64%
- Population Normal (%) [5]: 96% and 95%
- Population Pyknosed Nuclei (%) [5]: 17%
- Population Tubulin-Different-Phenotype (%) [5]: 36% and 63%
- Total Cell Count [5]: 128 and 99
- Population Apoptotic (%) [6]: 80% and 48%
- Population Fragmented Nuclei (%) [6]: 32% and 35%
- Population Healthy Nuclei (%) [6]: 50% and 45%
- Population Hoechst High Intensity Objects (%) [6]: 10% and 5%
- Population Membrane Permeable-Phenotype (%) [6]: 0% and 10%
- Population Mitochondria Different-Phenotype (%) [6]: 35% and 15%
- Population Mitotic Cells (%) [6]: 19% and 52%
- Population Normal (%) [6]: 89% and 94%
- Population Pyknosed Nuclei (%) [6]: 17% and 19%
- Population Tubulin-Different-Phenotype (%) [6]: 77% and 96%
- Total Cell Count [6]: 229 and 136
